Source: ChEMBL document CHEMBL4396881, “Improved Th17 Selectivity of α-Galactosylceramide via Noncovalent Interactions with Diether Moiety” (ACS Med Chem Lett, 2019)
Active and inactive are the calls of the source.

Columns and labels:
Type in all cases: functional
Mus musculus [1] = organism: Mus musculus; test: Stimulation of cytokine secretion in C57BL/6 mouse HMNCs assessed as increase in IL-4 secretion at 25 nM measured after 72 hrs by ELISA
Mus musculus [2] = organism: Mus musculus; test: Stimulation of cytokine secretion in C57BL/6 mouse HMNCs assessed as increase in IL-17 secretion at 25 nM measured after 72 hrs by ELISA
Mus musculus [3] = organism: Mus musculus; test: Antiinflammatory activity in C57BL/6 mouse HMNCs assessed as reduction in IL-17 secretion at 5 to 125 nM
Mus musculus [4] = organism: Mus musculus; test: Stimulation of cytokine secretion in C57BL/6 mouse HMNCs assessed as increase in IFN gamma secretion at 25 nM measured after 72 hrs by ELISA
Mus musculus [5] = organism: Mus musculus; test: Stimulation of cytokine secretion in C57BL/6 mouse HMNCs assessed as increase in IL-17 secretion at 5 to 125 nM measured after 72 hrs by ELISA
Mus musculus [6] = organism: Mus musculus; test: Stimulation of cytokine secretion in C57BL/6 mouse HMNCs assessed as increase in IL-2 secretion at 25 nM measured after 24 hrs by ELISA
Procedure, shortened: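 Mouse hepatic mononuclear cells were exposed to the α-GalCer analogues. IL-2 secretion was read 24 h after treatment. Results were expressed as relative activity, mean ± SEM, from n = 3 biological replicates.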

Mus musculus [7] = organism: Mus musculus; test: Stimulation of cytokine secretion in C57BL/6 mouse HMNCs assessed as increase in IL-17 secretion measured after 72 hrs by ELISA

Measured: Activity

CCCCCCCCCCCCCC[C@@H](O)[C@@H](O)[C@H](CO[C@H]1O[C@H](CO)[C@H](O)[C@H](O)[C@H]1O)NC(=O)CCCCCCCCCCCCCCCCOCCCCOCCC
not listed: Mus musculus [7]
active: all other assays above

CCCCCCCCCCCCCC[C@@H](O)[C@@H](O)[C@H](CO[C@H]1O[C@H](CO)[C@H](O)[C@H](O)[C@H]1O)NC(=O)CCCCCCCCCCCOCCCCCCCCCOCCC
active: Mus musculus [1] | Mus musculus [2] | Mus musculus [4] | Mus musculus [6]

CCCCCCCCCCCCCC[C@@H](O)[C@@H](O)[C@H](CO[C@H]1O[C@H](CO)[C@H](O)[C@H](O)[C@H]1O)NC(=O)CCCCCCCCCCCOCCCCCCCCCCOCC
active: Mus musculus [7] Dose-dependent effect | Mus musculus [1] | Mus musculus [2] | Mus musculus [4] | Mus musculus [6]

CCCCCCCCCCCCCC[C@@H](O)[C@@H](O)[C@H](CO[C@H]1O[C@H](CO)[C@H](O)[C@H](O)[C@H]1O)NC(=O)CCCCCCCCCCCCCCCCOCCCCCOCC
active: Mus musculus [1] | Mus musculus [2] | Mus musculus [4] | Mus musculus [6]

CCCCCCCCCCCCCC[C@@H](O)[C@@H](O)[C@H](CO[C@H]1O[C@H](CO)[C@H](O)[C@H](O)[C@H]1O)NC(=O)CCCCCCCCCCCCOCCCCCCCCCOCC
active: Mus musculus [7] Dose-dependent effect | Mus musculus [1] | Mus musculus [2] | Mus musculus [4] | Mus musculus [6]

CCCCCCCCCCCCCC[C@@H](O)[C@@H](O)[C@H](CO[C@H]1O[C@H](CO)[C@H](O)[C@H](O)[C@H]1O)NC(=O)CCCCCCCCCCCCCCOCCCCCCOCCC
active: Mus musculus [1] | Mus musculus [2] | Mus musculus [4] | Mus musculus [6]

CCCCCCCCCCCCCC[C@@H](O)[C@@H](O)[C@H](CO[C@H]1O[C@H](CO)[C@H](O)[C@H](O)[C@H]1O)NC(=O)CCCCCCCCCCCCOCCCCCCCCOCCC
active: Mus musculus [1] | Mus musculus [2] | Mus musculus [4] | Mus musculus [6]

CCCCCCCCCCCCCC[C@@H](O)[C@@H](O)[C@H](CO[C@H]1O[C@H](CO)[C@H](O)[C@H](O)[C@H]1O)NC(=O)CCCCCCCCCCCCCCOCCCCCCCOCC
active: Mus musculus [1] | Mus musculus [2] | Mus musculus [4] | Mus musculus [6]

CCCCCCCCCCCCCCCCCCCCCCCCCC(=O)N[C@@H](CO[C@H]1O[C@H](CO)[C@H](O)[C@H](O)[C@H]1O)[C@H](O)[C@H](O)CCCCCCCCCCCCCC
active: Mus musculus [1] | Mus musculus [4]
